Data on two molecules can be found in ChEMBL document CHEMBL2331234, “Novel analgesic/anti-inflammatory agents: 1,5-diarylpyrrole nitrooxyalkyl ethers and related compounds as cyclooxygenase-2 inhibiting nitric oxide donors” (J Med Chem, 2013).

For assay [1], the system named is Rattus norvegicus. Nature of the assay: Antiinflammatory activity in Sprague-Dawley/Wistar rat assessed as decrease in carrageenan-induced hyperalgesia at 40 mg/kg, po administered 4 hrs after carrageenan-challenge measured after 120 mins (reference value: 31.4 +/- 3.7 g). Format: functional.
For assay [2], the system named is Rattus norvegicus. Nature of the assay: Antiinflammatory activity in Sprague-Dawley/Wistar rat assessed as decrease in carrageenan-induced paw edema at 40 mg/kg, po administered 3 hrs 30 mins after carrageenan-challenge measured after 60 mins (reference value: 2.48 +/- 0.06 mL). The format is functional. Background: The carrageenan paw model is a standard test of acute inflammation.

Another assay relates to Mus musculus. Nature of the assay: Antinociceptive activity in po dosed Swiss albino mouse assessed as reduction in number of acetic acid-induced writhing counted 5 mins after acetic acid challenge counted for 10 mins. Format: functional. Particulars: read-out: MED. In outline: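 Male Swiss albino mice (23-25 g) dosed orally, then given 0.6% acetic acid (10 mL/kg) ip. Stretching movements counted for 10 min, starting 5 min after the acetic acid. Control group received CMC. At least 7 mice/group; mean ± SEM, ANOVA with Fisher's PLSD.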

Assay [3] deals with Rattus norvegicus. As to the kind of experiment: Antiinflammatory activity in Sprague-Dawley/Wistar rat assessed as decrease in carrageenan-induced hyperalgesia at 20 mg/kg, po administered 4 hrs after carrageenan-challenge measured after 60 mins (reference value: 33.9 +/- 3.7 g). The format is functional.
The subject of assay [4] is Rattus norvegicus. As to the kind of experiment: Antiinflammatory activity in Sprague-Dawley/Wistar rat assessed as decrease in carrageenan-induced hyperalgesia at 40 mg/kg, po administered 4 hrs after carrageenan-challenge measured after 30 mins (reference value: 34.8 +/- 3.0 g). Format: functional.
In assay [5] the test system is Rattus norvegicus. Nature of the assay: Antiinflammatory activity in Sprague-Dawley/Wistar rat assessed as decrease in carrageenan-induced hyperalgesia at 20 mg/kg, po administered 4 hrs after carrageenan-challenge measured after 30 mins (reference value: 34.8 +/- 3.0 g). Format: functional.
Assay [6] concerns Aorta. As to the kind of experiment: Vasorelaxant activity in Wistar rat endothelium-removed thoracic aortic rings assessed as reduction of KCl-induced vasoconstriction at 0.001 uM to 10 uM treated after KCl-challenge in presence of guanylate cyclase inhibitor 1H-[1,2,4]-oxadiazolo[4,3-a]quinoxalin-1-one. Format: functional, tissue-based. In outline:
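Endothelium-denuded aortic rings from male Wistar rats (250-350 g) were preincubated with ODQ 1 µM. Rings were contracted with KCl 30 mM, then given 3-fold increasing concentrations from 1 nM to 10 µM. Emax is the % relaxation of KCl tone. pIC50 was calculated when efficacy reached 50%, from 6-10 experiments.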

Assay [7] deals with T1, Prostaglandin G/H synthase 1 (Mus musculus, UniProt P22437).
T1 sequence (P22437 whole entry): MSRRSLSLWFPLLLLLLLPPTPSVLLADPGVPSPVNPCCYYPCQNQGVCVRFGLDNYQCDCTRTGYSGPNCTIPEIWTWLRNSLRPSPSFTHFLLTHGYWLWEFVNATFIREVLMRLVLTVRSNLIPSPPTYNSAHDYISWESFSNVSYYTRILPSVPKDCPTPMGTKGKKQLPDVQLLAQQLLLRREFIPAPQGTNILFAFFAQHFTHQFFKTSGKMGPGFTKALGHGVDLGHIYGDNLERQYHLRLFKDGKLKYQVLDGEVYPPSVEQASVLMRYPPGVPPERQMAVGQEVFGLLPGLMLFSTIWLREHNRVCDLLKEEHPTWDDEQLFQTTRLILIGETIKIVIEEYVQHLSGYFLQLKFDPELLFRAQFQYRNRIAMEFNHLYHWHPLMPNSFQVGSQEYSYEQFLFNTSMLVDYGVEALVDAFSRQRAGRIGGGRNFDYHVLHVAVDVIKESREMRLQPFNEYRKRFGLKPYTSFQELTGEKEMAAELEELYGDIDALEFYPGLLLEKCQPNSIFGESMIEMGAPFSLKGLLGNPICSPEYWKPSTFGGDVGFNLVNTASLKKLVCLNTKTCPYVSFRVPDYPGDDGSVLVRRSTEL
Nature of the assay: Inhibition of arachidonic acid-induced COX1 activity in mouse J774 cells assessed as decrease in PGE2 levels incubated for 15 mins prior to arachidonic acid-challenge measured after 30 mins by RIA. The format is cell-based. In outline: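 Cells were in DMEM with 10% FBS and adhered for 2 h at 37 °C. They were pretreated with compound (10 µM; 0.1-1 µM where inhibition exceeded 50%) for 15 min, then given 15 µM arachidonic acid for 30 min at 37 °C. Supernatant PGE2 was measured by RIA. Triplicate wells were used and the mean of three experiments reported. IC50 came from a variable-slope sigmoidal fit.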

The subject of assay [8] is Rattus norvegicus. As to the kind of experiment: Antiinflammatory activity in Sprague-Dawley/Wistar rat assessed as decrease in carrageenan-induced hyperalgesia at 40 mg/kg, po administered 4 hrs after carrageenan-challenge measured after 60 mins (reference value: 33.9 +/- 3.7 g). The format is functional.
In assay [9] the test system is Rattus norvegicus. Nature of the assay: Antiinflammatory activity in Sprague-Dawley/Wistar rat assessed as decrease in carrageenan-induced hyperalgesia at 20 mg/kg, po administered 4 hrs after carrageenan-challenge measured after 120 mins (reference value: 31.4 +/- 3.7 g). The format is functional.
Assay [10] has as its system Aorta. Nature of the assay: Vasorelaxant activity in Wistar rat endothelium-removed thoracic aortic rings assessed as reduction of KCl-induced vasoconstriction treated after KCl-challenge. Format: functional, tissue-based. In outline:
(§1)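 Thoracic aortic rings from male Wistar rats (250-350 g), endothelium removed by rubbing; removal confirmed as <10% relaxation to ACh 10 µM in KCl 30 mM-contracted rings. Rings contracted with KCl 30 mM; at plateau, 3-fold increasing compound concentrations (1 nM-10 µM) added. Isometric tension recorded. Emax given as % of KCl tone; pIC50 as -log molar concentration halving that tone. 6-10 experiments; also run with ODQ 1 µM.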

The test system of assay [11] is Rattus norvegicus. Nature of the assay: Antiinflammatory activity in Sprague-Dawley/Wistar rat assessed as decrease in carrageenan-induced paw edema at 20 mg/kg, po administered 3 hrs 30 mins after carrageenan-challenge measured after 60 mins (reference value: 2.48 +/- 0.06 mL). Format: functional.
Assay [12] has as its target T2, Prostaglandin G/H synthase 2 (Mus musculus, UniProt Q05769).
T2 sequence (Q05769 whole entry): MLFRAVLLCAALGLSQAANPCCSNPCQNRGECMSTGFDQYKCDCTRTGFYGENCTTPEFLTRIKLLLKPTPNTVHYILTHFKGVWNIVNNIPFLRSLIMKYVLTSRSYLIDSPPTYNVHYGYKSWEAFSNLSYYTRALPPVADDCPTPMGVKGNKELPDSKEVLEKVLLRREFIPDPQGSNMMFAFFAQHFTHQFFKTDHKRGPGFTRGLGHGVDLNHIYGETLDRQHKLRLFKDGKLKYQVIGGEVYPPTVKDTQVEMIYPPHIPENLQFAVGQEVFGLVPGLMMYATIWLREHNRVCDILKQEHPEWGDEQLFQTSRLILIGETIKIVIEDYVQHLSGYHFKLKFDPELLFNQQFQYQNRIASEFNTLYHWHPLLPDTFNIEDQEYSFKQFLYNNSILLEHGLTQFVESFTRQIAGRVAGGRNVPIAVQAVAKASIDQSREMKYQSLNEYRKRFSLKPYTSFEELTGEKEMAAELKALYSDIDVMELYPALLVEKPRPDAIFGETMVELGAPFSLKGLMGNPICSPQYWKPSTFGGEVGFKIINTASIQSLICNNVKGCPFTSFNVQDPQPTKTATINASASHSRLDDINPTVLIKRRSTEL
As to the kind of experiment: Inhibition of Escherichia coli lipopolysaccharide-induced COX2 activity in mouse J774 cells assessed as decrease in PGE2 levels after 24 hrs by RIA. The format is cell-based. Put shortly: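 Adhered cells in DMEM/10% FBS were stimulated with E. coli LPS 10 µg/mL for 24 h with compound present at 0.01-10 µM. Supernatant PGE2 was measured by RIA. IC50 came from a variable-slope sigmoidal fit.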

The next assay has as its system J774. Nature of the assay: Selectivity index, ratio of IC50 for COX1 in mouse J774 cells […]. The format is cell-based.
For assay [13], the system named is Aorta. Nature of the assay: Vasorelaxant activity in Wistar rat endothelium-removed thoracic aortic rings assessed as reduction of KCl-induced vasoconstriction at 0.001 uM to 10 uM treated after KCl-challenge relative to control. Format: functional. Put shortly: as §1
Assay [14] concerns the target Prostaglandin G/H synthase 1 (Homo sapiens, UniProt P23219). Nature of the assay: Inhibition of COX1 in human whole blood assessed as reduction in TXB2 generation. In outline: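 Clotting assay in whole blood from three healthy volunteers with no NSAID for 2 weeks. Compounds in DMSO were added at 0.1-300 µM final. Blood clotted in glass tubes at 37 °C for 1 h. Serum TXB2 was measured by RIA as a reflection of platelet COX-1 activity driven by endogenous thrombin.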

For assay [15], the target named is T3, Prostaglandin G/H synthase 2 (Homo sapiens) (UniProt P35354).
T3 sequence (whole entry): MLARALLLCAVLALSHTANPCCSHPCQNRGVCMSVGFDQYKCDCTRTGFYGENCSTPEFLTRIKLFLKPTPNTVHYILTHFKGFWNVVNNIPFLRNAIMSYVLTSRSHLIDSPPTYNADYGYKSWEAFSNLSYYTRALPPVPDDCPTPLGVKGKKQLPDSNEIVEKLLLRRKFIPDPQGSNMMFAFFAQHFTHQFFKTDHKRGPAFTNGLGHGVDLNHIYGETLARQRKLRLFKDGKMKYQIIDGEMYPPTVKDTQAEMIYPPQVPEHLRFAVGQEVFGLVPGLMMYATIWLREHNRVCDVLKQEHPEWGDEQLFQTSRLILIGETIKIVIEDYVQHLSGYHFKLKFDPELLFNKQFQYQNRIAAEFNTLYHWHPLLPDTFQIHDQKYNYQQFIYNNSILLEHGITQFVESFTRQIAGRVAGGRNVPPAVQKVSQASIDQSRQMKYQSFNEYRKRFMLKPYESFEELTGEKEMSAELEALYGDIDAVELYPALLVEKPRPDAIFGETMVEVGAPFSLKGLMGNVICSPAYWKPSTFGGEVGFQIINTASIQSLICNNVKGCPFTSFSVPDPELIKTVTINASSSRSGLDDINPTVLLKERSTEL
As to the kind of experiment: Inhibition of COX2 in human whole blood assessed as reduction in LPS-induced PGE2 generation pre-treated prior to LPS-challenge. Put shortly:
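Heparinized whole blood came from three healthy volunteers pretreated with aspirin 300 mg 48 h before sampling to suppress platelet COX-1. Compounds in DMSO were added at 0.1-300 µM final. Blood was incubated with LPS 10 µg/mL for 24 h at 37 °C. Plasma PGE2 was measured by RIA.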

The subject of assay [16] is Rattus norvegicus. Nature of the assay: Antiinflammatory activity in Sprague-Dawley/Wistar osteoarthritis model rat assessed as decrease in monoiodoacetate-induced hyperalgesia at 20 mg/kg, po bid for 14 days administered from day of monoiodoacetate-challenge followed by additional compound treatment after 30 mins […] by paw pressure test (reference value: 30.4 +/- 3.1 g). The format is functional.

The species named for another assay is Bos taurus. As to the kind of experiment: (§2) Inhibition of interleukin 1 beta-induced glycosaminoglycan release in bovine articular cartilage of metacarpophalangeal joints of feet treated 48 hrs after interleukin 1beta-challenge by DMB colorimetric assay. The format is functional. Put shortly:
(§3)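 Bovine metacarpophalangeal cartilage slices (about 100 mg per well) were cultured in serum-free DMEM at 37 °C, 5% CO2, with medium changed on days 1 and 2. On day 3 the slices were challenged with IL-1β 30 ng/mL plus compound for 48 h. GAG release was measured by the DMB (Farndale) assay and expressed as % of IL-1β alone, n = 3. EC50 is given with 95% CI.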

Assay [17] is described as follows: as §2. Format: functional, Bos taurus. Put shortly: as §3
In assay [18] the test system is Rattus norvegicus. As to the kind of experiment: Antiinflammatory activity in Sprague-Dawley/Wistar osteoarthritis model rat assessed as decrease in monoiodoacetate-induced hyperalgesia at 20 mg/kg, po bid for 14 days administered from day of monoiodoacetate-challenge […] post by paw pressure test (reference value: 32.6 +/- 2.9 g). Format: functional.

Activity calls are given as the source filed them. No cut-off for these calls is given here.

Prostaglandin G/H synthase 1 (Homo sapiens, UniProt P23219), sequence (P23219 whole entry): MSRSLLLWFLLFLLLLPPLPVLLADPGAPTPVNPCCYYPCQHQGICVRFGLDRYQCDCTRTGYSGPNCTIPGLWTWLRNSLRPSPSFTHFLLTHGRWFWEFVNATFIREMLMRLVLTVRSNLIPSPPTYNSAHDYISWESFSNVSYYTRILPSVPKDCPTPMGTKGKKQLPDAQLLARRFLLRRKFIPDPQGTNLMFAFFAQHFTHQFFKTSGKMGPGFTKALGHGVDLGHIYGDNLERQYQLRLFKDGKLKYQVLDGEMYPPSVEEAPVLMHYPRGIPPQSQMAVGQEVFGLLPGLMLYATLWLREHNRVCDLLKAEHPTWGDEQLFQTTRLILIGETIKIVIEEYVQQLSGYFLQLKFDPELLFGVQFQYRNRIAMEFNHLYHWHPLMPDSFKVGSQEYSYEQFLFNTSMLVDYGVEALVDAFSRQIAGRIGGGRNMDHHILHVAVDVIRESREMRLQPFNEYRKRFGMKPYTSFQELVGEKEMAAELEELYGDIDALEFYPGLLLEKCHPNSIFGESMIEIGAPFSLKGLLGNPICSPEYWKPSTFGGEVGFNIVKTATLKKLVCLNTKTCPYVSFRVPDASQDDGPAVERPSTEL

In general, IC50 refers to the concentration that gives 50% inhibition. With `Cc1c(CCOCCO[N+](=O)[O-])cc(-c2ccc(S(C)(=O)=O)cc2)n1-c1cccc(F)c1`, the Activity turned out to be 34.3 g in the assay with Rattus norvegicus [1]; 2.08 mL in the assay on Rattus norvegicus [2]; 40.7 g in the assay on Rattus norvegicus [3]; 47.3 g in the assay on Rattus norvegicus [4]; 43.9 g in the assay on Rattus norvegicus [5]; 41 g in the assay with Rattus norvegicus [8]. The Activity was 35.2 g with Rattus norvegicus [9] and 2.16 mL with Rattus norvegicus [11]. For the same molecule, the minimal effective dose in the assay on Mus musculus amounted to 40 mg/kg. Moreover, the result in the assay on Aorta [6] was inactive. Moreover, the IC50 in assay [7] is over 10 µM; with Aorta [10] it was 4.79 µM; in [12], 0.027 µM. Besides, the pIC50 result in the assay on Aorta [10] was “Dose-dependent effect”. For the same molecule, in the assay on J774, the Ratio IC50 is over 357.

The term IC80 denotes the concentration at which the effect reaches the 80% level. As to `Cc1c(CCOCCO)cc(-c2ccc(S(C)(=O)=O)cc2)n1-c1ccc(F)cc1`, the Activity came to 47.6 g in the assay with Rattus norvegicus [1]; 1.95 mL in the assay on Rattus norvegicus [2]; 38.7 g with Rattus norvegicus [3]; 57.2 g with Rattus norvegicus [4]; 46.8 g in the assay with Rattus norvegicus [5]; 58.3 g in the assay on Rattus norvegicus [8]. The Activity in the assay on Rattus norvegicus [9] worked out at 38.3 g; with Rattus norvegicus [16], 51.2 g; in the assay on Rattus norvegicus [11] it was 2.01 mL; with Rattus norvegicus [18], 49.7 g. In addition, the Emax entry with Aorta [13] was “inactive”. For the same molecule, in the assay with Mus musculus, the minimal effective dose came out at 40 mg/kg. The IC50 in [14] was 20 µM; in [7], over 10 µM; in assay [17], 33 µM. Further, the IC80 in assay [14] worked out at 37.1 µM; in assay [15], 2.31 µM. Further, the inhibition entry (in assay [14]; in assay [15]; in the assay listed under Bos taurus) was “Dose-dependent effect” throughout.
